Measurements from ChEMBL document CHEMBL1141083, “Development of human calcitonin gene-related peptide (CGRP) receptor antagonists. 1. Potent and selective small molecule CGRP antagonists. 1-[N2-[3,5-dibromo-N-[[4-(3,4-dihydro-2(1H)-oxoquinazolin-3-yl)-1-piperidinyl]carbonyl]-D-tyrosyl]-l-lysyl]-4-(4-pyridinyl)piperazine: the first CGRP antagonist …” (J Med Chem, 2005).

What was measured:
[1] = molecular target: T1, Calcitonin gene-related peptide type 1 receptor (Homo sapiens, UniProt O60894+Q16602); experiment: Affinity against human calcitonin gene related peptide receptor (1 uM) expressed in SK-N-MC cells using [125I]-CGRP as radioligand after 180 minutes of incubation at pH 7.40; type: cell-based
T1 sequence (Q16602 whole entry, one chain of several): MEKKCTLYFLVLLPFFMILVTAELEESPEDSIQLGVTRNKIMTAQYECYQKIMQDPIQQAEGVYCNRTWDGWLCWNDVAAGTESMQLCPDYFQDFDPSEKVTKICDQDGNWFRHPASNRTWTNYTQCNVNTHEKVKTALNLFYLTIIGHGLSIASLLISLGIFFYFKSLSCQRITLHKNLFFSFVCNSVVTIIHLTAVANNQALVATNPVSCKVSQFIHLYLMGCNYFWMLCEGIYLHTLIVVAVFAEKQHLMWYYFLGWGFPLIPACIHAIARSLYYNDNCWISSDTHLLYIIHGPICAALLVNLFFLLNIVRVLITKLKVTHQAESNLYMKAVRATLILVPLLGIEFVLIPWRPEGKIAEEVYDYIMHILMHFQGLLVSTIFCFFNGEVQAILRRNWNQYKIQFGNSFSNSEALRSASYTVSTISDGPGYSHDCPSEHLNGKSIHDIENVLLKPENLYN
Method in brief: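 SK-N-MC cell membranes, frozen at -80 °C in Tris/BSA/bacitracin buffer, then diluted 1:10 in assay buffer (50 mM Tris, 150 mM NaCl, 5 mM MgCl2, 1 mM EDTA, pH 7.40). Filtered, gamma counted, nonspecific binding with 1 μM human α-CGRP. IC50 by one-site nonlinear regression; at least three experiments in triplicate.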

[2] = molecular target: T1, Calcitonin gene-related peptide type 1 receptor; experiment: Antagonistic activity against calcitonin gene related peptide receptor determined by measuring the formation of cyclic AMP in SK-N-MC cells; type: functional, cell-based; settings: read-out: pA2 (converted)
[3] = molecular target: Calcitonin gene-related peptide type 1 receptor (Rattus norvegicus, UniProt Q63118); experiment: Affinity against calcitonin gene related peptide receptor (1 uM) in rat spleen using [125I]CGRP as radioligand after 180 minutes of incubation at pH 7.40; type: tissue-based
Calcitonin gene-related peptide type 1 receptor (Rattus norvegicus, UniProt Q63118), sequence (Q63118 whole entry): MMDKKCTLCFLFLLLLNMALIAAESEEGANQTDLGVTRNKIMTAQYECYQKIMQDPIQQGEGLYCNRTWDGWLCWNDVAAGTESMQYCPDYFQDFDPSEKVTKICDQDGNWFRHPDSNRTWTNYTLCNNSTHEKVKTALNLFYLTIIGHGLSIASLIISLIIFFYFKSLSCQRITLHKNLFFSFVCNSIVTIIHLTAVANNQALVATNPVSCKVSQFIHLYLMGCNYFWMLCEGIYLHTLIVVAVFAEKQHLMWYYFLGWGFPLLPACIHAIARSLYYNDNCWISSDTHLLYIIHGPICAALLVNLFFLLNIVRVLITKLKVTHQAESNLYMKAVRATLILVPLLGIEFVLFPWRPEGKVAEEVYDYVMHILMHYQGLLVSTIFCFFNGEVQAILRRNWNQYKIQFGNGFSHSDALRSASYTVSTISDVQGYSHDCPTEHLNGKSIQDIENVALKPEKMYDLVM
Method in brief: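 Membrane homogenates of marmoset or rat spleen, diluted 1:10 in assay buffer (50 mM Tris, 150 mM NaCl, 5 mM MgCl2, 1 mM EDTA, pH 7.40). Incubated 180 min at ambient temperature with 50 pM 125I-CGRP and increasing test concentrations, then filtered on PEI-treated GF/B filters and gamma counted. Nonspecific binding defined with 1 μM human α-CGRP. IC50 from one-site nonlinear regression.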

| SMILES | IC50 [1] [nM] | Kb [2] [nM] | IC50 [3] [nM] |
| --- | --- | --- | --- |
| NCCCC[C@@H](NC(=O)[C@@H](Cc1cc(Br)c(O)c(Br)c1)NC(=O)CCCc1ccccc1)C(=O)NCCc1ccccc1 | > 300000 | – | – |
| NCCCC[C@@H](NC(=O)[C@H](Cc1cc(Br)c(N)c(Br)c1)NC(=O)CCCc1ccccc1)C(=O)N1CCNCC1 | > 300000 | – | – |
| NCCCC[C@@H](NC(=O)[C@H](Cc1cc(Br)c(O)c(Br)c1)NC(=O)N1CCC(n2c(=O)oc3ccccc32)CC1)C(=O)N1CCN(c2ccncc2)CC1 | 44 | 10 | – |
| COc1cccc(CCNC(=O)N[C@@H](Cc2cc(Br)c(O)c(Br)c2)C(=O)N[C@H](CCCCN)C(=O)N2CCN(c3ccncc3)CC2)c1 | 200 | 126 | 70500 |
| COc1ccccc1N1CCN(C(=O)N[C@@H](Cc2cc(Br)c(O)c(Br)c2)C(=O)N[C@H](CCCCN)C(=O)N2CCN(c3ccncc3)CC2)CC1 | 226 | – | – |
| NCCCC[C@@H](NC(=O)[C@H](Cc1cc(Br)c(O)c(Br)c1)NC(=O)N1CCC(n2c(O)nc3ccccc32)CC1)C(=O)N1CCN(c2ccncc2)CC1 | 0.2 | 0.0794 | 56.7 |
| COc1ccccc1CCNC(=O)N[C@@H](Cc1cc(Br)c(O)c(Br)c1)C(=O)N[C@H](CCCCN)C(=O)NCCc1ccccc1 | 13000 | – | – |
| NCCCC[C@@H](NC(=O)[C@H](Cc1cc(Br)c(O)c(Br)c1)NC(=O)N1CCC(n2cc(-c3ccccc3)[nH]c2=O)CC1)C(=O)N1CCN(c2ccncc2)CC1 | 0.05 | – | – |
| COc1ccccc1C1CCN(C(=O)N[C@@H](Cc2cc(Br)c(O)c(Br)c2)C(=O)N[C@H](CCCCN)C(=O)N2CCN(c3ccncc3)CC2)CC1 | 250 | – | – |
| NCCCC[C@@H](NC(=O)[C@H](Cc1cc(Br)c(N)c(Br)c1)NC(=O)CCc1ccccc1)C(=O)NCCc1ccccc1 | 196000 | – | – |
| NCCCC[C@@H](NC(=O)[C@H](Cc1cc(Br)c(N)c(Br)c1)NC(=O)CCCc1ccccc1)C(=O)Nc1ccccc1 | 50000 | – | – |
| NCCCC[C@@H](NC(=O)[C@H](Cc1cc(Br)c(N)c(Br)c1)NC(=O)CCCc1ccccc1)C(=O)NCCc1ccccc1 | 40000 | – | – |
| NCCCC[C@@H](NC(=O)[C@H](Cc1cc(Br)c(N)c(Br)c1)NC(=O)CCCc1ccccc1)C(=O)N1CCN(c2ccncc2)CC1 | 10300 | – | – |
| NCCCC[C@@H](NC(=O)[C@H](Cc1cc(Br)c(N)c(Br)c1)NC(=O)CCCc1ccccc1)C(=O)N1CCN(c2ccccc2)CC1 | > 300000 | – | – |
| NCCCC[C@H](NC(=O)[C@H](Cc1cc(Br)c(O)c(Br)c1)NC(=O)CCCc1ccccc1)C(=O)NCCc1ccccc1 | > 300000 | – | – |
| NCCCC[C@@H](NC(=O)[C@H](Cc1cc(Br)c(O)c(Br)c1)NC(=O)N1CCC(N(C(N)=O)c2ccccc2)CC1)C(=O)N1CCN(c2ccncc2)CC1 | 4.7 | 0.794 | – |
| NCCCC[C@@H](NC(=O)[C@H](Cc1cc(Br)c(O)c(Br)c1)NC(=O)N1CCC(N2Cc3ccccc3NC2=O)CC1)C(=O)N1CCN(c2ccncc2)CC1 | – | – | 6.4 |
| COc1ccccc1CCNC(=O)N[C@@H](Cc1cc(Br)c(O)c(Br)c1)C(=O)N[C@H](CCCCN)C(=O)N1CCN(c2ccncc2)CC1 | 1000 | – | – |
| NCCCC[C@H](NC(=O)[C@@H](Cc1cc(Br)c(O)c(Br)c1)NC(=O)CCCc1ccccc1)C(=O)NCCc1ccccc1 | > 300000 | – | – |
| NCCCC[C@@H](NC(=O)[C@H](Cc1cc(Br)c(O)c(Br)c1)NC(=O)CCCc1ccccc1)C(=O)NCCc1ccccc1 | 17000 | – | – |
